Assay results collected from several papers.
Target: Testis-specific serine/threonine-protein kinase 1 (TSSK1B, Homo sapiens, UniProt Q9BXA7)
Sequence (Q9BXA7 1-367, as in one of the studies): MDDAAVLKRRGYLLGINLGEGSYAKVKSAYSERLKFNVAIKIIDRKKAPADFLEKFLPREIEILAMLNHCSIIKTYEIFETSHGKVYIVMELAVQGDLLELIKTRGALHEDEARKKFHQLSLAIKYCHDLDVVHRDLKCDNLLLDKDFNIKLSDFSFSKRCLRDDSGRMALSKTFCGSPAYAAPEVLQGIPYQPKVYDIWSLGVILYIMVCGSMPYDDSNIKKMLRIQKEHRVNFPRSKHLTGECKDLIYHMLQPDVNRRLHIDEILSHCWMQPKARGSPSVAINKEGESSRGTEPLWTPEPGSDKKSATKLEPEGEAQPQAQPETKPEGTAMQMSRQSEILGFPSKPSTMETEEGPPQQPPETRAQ

The remaining activity of `CCN(CC)c1ccc(C2=NNC(=O)CC2C)cc1[N+](=O)[O-]` (centres unmarked) is reported as 96% (enzyme activity, inhibitor; 10 µM).
`CCOCCn1cc(C(=O)Nc2ccc(-n3nc(-c4cccnc4)cc3C(F)(F)F)cn2)ccc1=O` gave a remaining binding of 100% (cell-free assay, competition with immobilised ligand; 1 µM).
For `N#CCCc1ccc2c(c1)-c1[nH]c3ccc([N+](=O)[O-])cc3c1CC(=O)N2`, the remaining signal was 59.2% (cell-free assay; 0.5 µM).
The activity vs control of `Cc1cc(NC(=O)c2cccc3cc(-c4cccc5[nH]nc(N)c45)ccc23)ccc1F` is reported as 86% (enzyme activity, inhibitor; 0.1 µM).
For `Cc1ccc(Nc2nccc(N(C)c3ccc4c(C)n(C)nc4c3)n2)cc1S(N)(=O)=O`, the inhibition was -1% (enzyme activity, inhibitor; 0.3 µM).
The remaining activity of `Cc1sc(C(=O)NC2COC2)cc1-n1cc(NC(=O)Nc2c(F)cccc2Cl)cn1` is reported as 103% (enzyme activity, inhibitor; 10 µM).
The remaining signal of `O=C1NC(=O)c2cc(Nc3ccc(F)cc3)c(Nc3ccc(F)cc3)cc21` is reported as 90.2% (cell-free assay; 0.5 µM).
`CN(C)C(=O)Cn1cc(-c2nc(C3(c4ccc(-c5cnc(N)nc5)cc4)CC3)no2)cn1` gave a remaining binding of 100% (cell-free assay, competition with immobilised ligand; 1 µM).
`CC(C)(C)c1nc(-c2cccc(NS(=O)(=O)c3c(F)cccc3F)c2F)c(-c2ccnc(N)n2)s1` has a remaining activity of 84% (enzyme activity, inhibitor, radiometric; 1 µM).
The remaining activity of `COc1cc(Nc2cnc(C#N)c(O[C@H](C)CN(C)C)n2)ncc1-c1cnn(C)c1` is reported as 72% (enzyme activity, inhibitor, radiometric; 1 µM).
`COc1cc(-c2cn(C3CCc4c(F)cccc4N(CC(F)(F)F)C3=O)nn2)ccc1-n1cnc(C)c1` (centres unmarked) gave a remaining binding of 100% (cell-free assay, competition with immobilised ligand; 1 µM).
`Cc1cnc(NC2CCOCC2)nc1-n1cnc(C(=O)NC(CN)c2cc(F)cc(Cl)c2)c1` (centres unmarked) gave a remaining activity of 55% (enzyme activity, inhibitor, radiometric; 1 µM).
`Nc1ncnc2occ(-c3ccc(NC(=O)Nc4cc(C(F)(F)F)ccc4F)cc3)c12` gave a remaining signal of 52% (cell-free assay, inhibitor; 20 µM).
`CN(C)C1CCN(CC#Cc2nn(C3CCCC3)c3nc(NCc4ccccc4)ncc23)C1` (centres unmarked) gave an inhibition of 4% (enzyme activity, inhibitor, FRET; 0.1 µM).
The activity vs control of `COc1cc(/C=C/C(=O)CC(=O)/C=C/c2ccc(O)c(OC)c2)ccc1O` is reported as 106% (enzyme activity, inhibitor; 1 µM).
The remaining binding of `CS(=O)(=O)N1CCCC(NC(=O)[C@H](CCC2CCCCC2)NC(=O)c2ccc(CNC(=O)c3cnc4ccccn34)cc2)C1` (some centres unmarked) is reported as 94% (cell-free assay, competition with immobilised ligand; 0.1 µM).
`COc1cc2ncnc(Nc3ccc(Oc4ccccc4)c(C)c3C)c2cc1OC` gave an inhibition of 4% (enzyme activity, inhibitor; 1 µM).
`N#Cc1ccc(Nc2ccc3[nH]c(=O)[nH]c3c2)c(Cl)c1` has a remaining binding of 56% (cell-free assay, competition with immobilised ligand; 1 µM).
With `CNC(=O)c1cc(Oc2ccc(NC(=O)Nc3ccc(Cl)c(C(F)(F)F)c3)cc2)ccn1` the inhibition was 2% (enzyme activity, inhibitor; 10 µM).
`CNC(=O)c1ccc(Nc2ncc(C(F)(F)F)c(NCc3nccnc3N(C)S(C)(=O)=O)n2)cc1` gave a remaining binding of 64% (cell-free assay, competition with immobilised ligand; 0.1 µM).
For `Cc1ccc(C(=O)Nc2ccc(CN3CCN(C)CC3)c(C(F)(F)F)c2)cc1C#Cc1cnc2cccnn12`, the remaining activity was 83% (enzyme activity, inhibitor; 23.5 nM).
`O=S(=O)(NC1CCC(c2cc(F)ccc2F)(S(=O)(=O)c2ccc(Cl)cc2)CC1)C(F)(F)F` (centres unmarked) gave a remaining binding of 100% (cell-free assay, competition with immobilised ligand; 1 µM).
With `CCN(CC)CCNC(=O)c1c(C)[nH]c(/C=C2\C(=O)Nc3ccc(F)cc32)c1C` the inhibition was -1% (enzyme activity, inhibitor; 0.3 µM).
